Article PMC10957407 (Food Chemistry: X, 2024)
Values after ≈ are worked out from the molar mass of the structure shown.

What was measured:
1-F12 = assay: icELISA with mAb 1-F12; format: binding, Balb/c mice; conditions: for CR: CR%=IC50 6-GG/IC50 test compound x100%
How it was run: (§1)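 Ascites-derived mAbs (caprylic acid–ammonium sulfate purified) from female Balb/c mice immunized with hapten–BSA. Plates coated with hapten–OVA in carbonate buffer (0.5 mol L−1, pH 9.6), blocked with 5% skim milk, washed with PBST, and detected with goat anti-mouse IgG-HRP; reaction stopped with 2 mol L−1 H2SO4. Analyte stocks (1 mg/mL, 70% methanol) were diluted in 10% methanol-PBS. IC50 values were fitted, and cross-reactivity was calculated for capsaicinoids, gingerol derivatives and eight other compounds.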

1-D6 = assay: icELISA with mAb 1-D6; format: binding, Balb/c mice; conditions: for CR: CR%=IC50 6-GG/IC50 test compound x100%
How it was run: as §1

1-G12 = assay: icELISA with mAb 1-G12; format: binding, Balb/c mice; conditions: for CR: CR%=IC50 6-GG/IC50 test compound x100%
How it was run: as §1

5-3H1 = assay: icELISA with mAb 5-3H1; format: binding
5-D8 = assay: icELISA with mAb 5-D8; format: binding
3-LD3 = assay: icELISA with mAb 3-LD3; format: binding
2-LD2 = assay: icELISA with mAb 2-LD2; format: binding
6-AT6 = assay: icELISA with mAb 6-AT6; format: binding
4-AT4 = assay: icELISA with mAb 4-AT4; format: binding
[1] = mAb 1-F12, specific evaluation (Table 1, Fig. 3B)
[2] = mAb 1-D6, specific evaluation (Table 1, Fig. 3C)
[3] = mAb 1-G12, specific evaluation (Table 1, Fig. 3D)
[4] = coating antigen Hapten 1-OVA, mAb 1-F12
[5] = coating antigen Hapten 2-OVA, mAb 1-F12
[6] = coating antigen Hapten 3-OVA, mAb 1-F12
[7] = coating antigen Hapten 4-OVA, mAb 1-F12
[8] = coating antigen Hapten 5-OVA, mAb 1-F12 (optimal combination)
[9] = coating antigen Hapten 6-OVA, mAb 1-F12
[10] = coating antigen Hapten 1-OVA, mAb 1-D6
[11] = coating antigen Hapten 2-OVA, mAb 1-D6
[12] = coating antigen Hapten 3-OVA, mAb 1-D6
[13] = coating antigen Hapten 4-OVA, mAb 1-D6
[14] = coating antigen Hapten 5-OVA, mAb 1-D6
[15] = coating antigen Hapten 6-OVA, mAb 1-D6
[16] = coating antigen Hapten 1-OVA, mAb 1-G12
[17] = coating antigen Hapten 2-OVA, mAb 1-G12
[18] = coating antigen Hapten 3-OVA, mAb 1-G12
[19] = coating antigen Hapten 4-OVA, mAb 1-G12
[20] = coating antigen Hapten 5-OVA, mAb 1-G12
[21] = coating antigen Hapten 6-OVA, mAb 1-G12

COc1cccc(CNC(=O)CC#N)c1 [2-Cyano-N-(3-methoxybenzyl) acetamide]
IC50 (1-F12; [1]): >4 µg/mL
CR (1-F12; mAb 1-F12): <12.66%
IC50 (1-D6; [2]): >4 µg/mL
CR (1-D6; mAb 1-D6): <1.48%
IC50 (1-G12; [3]): >4 µg/mL
CR (1-G12; mAb 1-G12): <14.01%

CCCCCCCC(=O)CCc1cc(OC)c(O)c(C(=O)O)c1 [2-hydroxy-3-methoxy-5-(3-oxodecyl) benzoic acid]
IC50 (1-F12; [1]): >4 µg/mL
CR (1-F12; mAb 1-F12): <12.66%
IC50 (1-D6; [2]): 1.9528 µg/mL (≈ 6.06 µM)
CR (1-D6; mAb 1-D6): 3.03%
IC50 (1-G12; [3]): >4 µg/mL
CR (1-G12; mAb 1-G12): <14.01%

COc1cc(CCC(=O)O)ccc1O [3-(4-Hydroxy-3-methoxyphenyl) propionic Acid]
IC50 (1-F12; [1]): >4 µg/mL
CR (1-F12; mAb 1-F12): <12.66%
IC50 (1-D6; [2]): 2.17533 µg/mL (≈ 11.1 µM)
CR (1-D6; mAb 1-D6): 2.72%
IC50 (1-G12; [3]): >4 µg/mL
CR (1-G12; mAb 1-G12): <14.01%

COc1cc(CNC(=O)CCCC/C=C/C(C)C)ccc1O [CPC, Capsaicin]
IC50 (5-3H1; coating antigen Hapten 1-OVA): 1.15967 µg/mL (≈ 3.8 µM)
IC50 (5-3H1; coating antigen Hapten 2-OVA): 0.547 µg/mL (≈ 1.79 µM)
IC50 (5-3H1; coating antigen Hapten 3-OVA): 0.79417 µg/mL (≈ 2.6 µM)
IC50 (5-3H1; coating antigen Hapten 4-OVA): 0.02586 µg/mL (≈ 0.0847 µM)
IC50 (5-3H1; coating antigen Hapten 5-OVA): 0.10327 µg/mL (≈ 0.338 µM)
IC50 (5-D8; coating antigen Hapten 1-OVA): 0.03987 µg/mL (≈ 0.131 µM)
IC50 (5-D8; coating antigen Hapten 2-OVA): 0.54041 µg/mL (≈ 1.77 µM)
IC50 (5-D8; coating antigen Hapten 3-OVA): 0.56457 µg/mL (≈ 1.85 µM)
IC50 (5-D8; coating antigen Hapten 4-OVA): 0.02878 µg/mL (≈ 0.0942 µM)
IC50 (5-D8; coating antigen Hapten 5-OVA): 0.04559 µg/mL (≈ 0.149 µM)
IC50 (3-LD3; coating antigen Hapten 2-OVA): 0.01016 µg/mL (≈ 0.0333 µM)
IC50 (3-LD3; coating antigen Hapten 3-OVA): 0.03008 µg/mL (≈ 0.0985 µM)
IC50 (3-LD3; coating antigen Hapten 4-OVA): 0.00387 µg/mL (≈ 0.0127 µM)
IC50 (2-LD2; coating antigen Hapten 1-OVA): 0.11875 µg/mL (≈ 0.389 µM)
IC50 (2-LD2; coating antigen Hapten 2-OVA): 0.00961 µg/mL (≈ 0.0315 µM)
IC50 (2-LD2; coating antigen Hapten 3-OVA): 0.01715 µg/mL (≈ 0.0562 µM)
IC50 (2-LD2; coating antigen Hapten 4-OVA): 0.00119 µg/mL (≈ 0.0039 µM)
IC50 (1-F12; [4]): 0.58442 µg/mL (≈ 1.91 µM)
IC50 (1-F12; [5]): >4 µg/mL
IC50 (1-F12; [6]): >4 µg/mL
IC50 (1-F12; [7]): 0.79654 µg/mL (≈ 2.61 µM)
IC50 (1-F12; [8]): 0.48151 µg/mL
IC50 (1-F12; [9]): 1.35443 µg/mL (≈ 4.43 µM)
CR (1-F12; mAb 1-F12): 86.62%
IC50 (1-D6; [10]): >4 µg/mL
IC50 (1-D6; [11]): >4 µg/mL
IC50 (1-D6; [12]): >4 µg/mL
IC50 (1-D6; [13]): 0.91716 µg/mL (≈ 3 µM)
IC50 (1-D6; [14]): 0.93917 µg/mL (≈ 3.08 µM)
IC50 (1-D6; [15]): 0.26434 µg/mL (≈ 0.866 µM)
IC50 (1-D6; [2]): >4 µg/mL
CR (1-D6; mAb 1-D6): <1.48%
IC50 (1-G12; [16]): 1.22906 µg/mL (≈ 4.02 µM)
IC50 (1-G12; [17]): >4 µg/mL
IC50 (1-G12; [18]): >4 µg/mL
IC50 (1-G12; [19]): 0.83506 µg/mL (≈ 2.73 µM)
IC50 (1-G12; [20]): 0.33939 µg/mL (≈ 1.11 µM)
IC50 (1-G12; [21]): 0.66185 µg/mL (≈ 2.17 µM)
IC50 (1-G12; [3]): 1.22906 µg/mL (≈ 4.02 µM)
CR (1-G12; mAb 1-G12): 45.61%
IC50 (6-AT6; coating antigen Hapten 1-OVA): >4 µg/mL
IC50 (6-AT6; coating antigen Hapten 2-OVA): >4 µg/mL
IC50 (6-AT6; coating antigen Hapten 3-OVA): >4 µg/mL
IC50 (6-AT6; coating antigen Hapten 4-OVA): >4 µg/mL
IC50 (6-AT6; coating antigen Hapten 5-OVA): >4 µg/mL
IC50 (6-AT6; coating antigen Hapten 6-OVA): >4 µg/mL
IC50 (4-AT4; coating antigen Hapten 1-OVA): 0.00502 µg/mL (≈ 0.0164 µM)
IC50 (4-AT4; coating antigen Hapten 2-OVA): 0.13283 µg/mL (≈ 0.435 µM)
IC50 (4-AT4; coating antigen Hapten 3-OVA): 0.27036 µg/mL (≈ 0.885 µM)
IC50 (4-AT4; coating antigen Hapten 4-OVA): 0.00651 µg/mL (≈ 0.0213 µM)
IC50 (4-AT4; coating antigen Hapten 5-OVA): 0.00379 µg/mL (≈ 0.0124 µM)

COc1cc(CNC(=O)CCCCCCC(C)C)ccc1O [DCPC, dihydrocapsaicin]
IC50 (5-3H1; coating antigen Hapten 1-OVA): 0.01598 µg/mL (≈ 0.052 µM)
IC50 (5-3H1; coating antigen Hapten 2-OVA): 0.10263 µg/mL (≈ 0.334 µM)
IC50 (5-3H1; coating antigen Hapten 3-OVA): 0.25386 µg/mL (≈ 0.826 µM)
IC50 (5-3H1; coating antigen Hapten 4-OVA): 0.01135 µg/mL (≈ 0.0369 µM)
IC50 (5-3H1; coating antigen Hapten 5-OVA): 0.03124 µg/mL (≈ 0.102 µM)
IC50 (5-D8; coating antigen Hapten 1-OVA): 0.00582 µg/mL (≈ 0.0189 µM)
IC50 (5-D8; coating antigen Hapten 2-OVA): 0.16652 µg/mL (≈ 0.542 µM)
IC50 (5-D8; coating antigen Hapten 3-OVA): 0.05575 µg/mL (≈ 0.181 µM)
IC50 (5-D8; coating antigen Hapten 4-OVA): 0.0109 µg/mL (≈ 0.0355 µM)
IC50 (5-D8; coating antigen Hapten 5-OVA): 0.01319 µg/mL (≈ 0.0429 µM)
IC50 (3-LD3; coating antigen Hapten 2-OVA): 0.00124 µg/mL (≈ 0.00403 µM)
IC50 (3-LD3; coating antigen Hapten 3-OVA): 0.00062 µg/mL (≈ 0.00202 µM)
IC50 (3-LD3; coating antigen Hapten 4-OVA): 0.00184 µg/mL (≈ 0.00599 µM)
IC50 (2-LD2; coating antigen Hapten 1-OVA): 0.00947 µg/mL (≈ 0.0308 µM)
IC50 (2-LD2; coating antigen Hapten 2-OVA): 0.00485 µg/mL (≈ 0.0158 µM)
IC50 (2-LD2; coating antigen Hapten 3-OVA): 0.00154 µg/mL (≈ 0.00501 µM)
IC50 (2-LD2; coating antigen Hapten 4-OVA): 0.00073 µg/mL (≈ 0.00237 µM)
IC50 (1-F12; [4]): 0.55714 µg/mL (≈ 1.81 µM)
IC50 (1-F12; [5]): >4 µg/mL
IC50 (1-F12; [6]): >4 µg/mL
IC50 (1-F12; [7]): 0.41585 µg/mL (≈ 1.35 µM)
IC50 (1-F12; [8]): 0.14358 µg/mL
IC50 (1-F12; [9]): 0.8841 µg/mL (≈ 2.88 µM)
IC50 (1-F12; [1]): 0.55714 µg/mL (≈ 1.81 µM)
CR (1-F12; mAb 1-F12): 90.86%
IC50 (1-D6; [10]): 0.96982 µg/mL (≈ 3.15 µM)
IC50 (1-D6; [11]): >4 µg/mL
IC50 (1-D6; [12]): >4 µg/mL
IC50 (1-D6; [13]): 0.70128 µg/mL (≈ 2.28 µM)
IC50 (1-D6; [14]): 0.58873 µg/mL (≈ 1.91 µM)
IC50 (1-D6; [15]): 0.16792 µg/mL (≈ 0.546 µM)
IC50 (1-D6; [2]): 0.96982 µg/mL (≈ 3.15 µM)
CR (1-D6; mAb 1-D6): 6.10%
IC50 (1-G12; [16]): 0.70085 µg/mL (≈ 2.28 µM)
IC50 (1-G12; [17]): >4 µg/mL
IC50 (1-G12; [18]): >4 µg/mL
IC50 (1-G12; [19]): 0.72469 µg/mL (≈ 2.36 µM)
IC50 (1-G12; [20]): 0.37358 µg/mL (≈ 1.22 µM)
IC50 (1-G12; [21]): 0.35151 µg/mL (≈ 1.14 µM)
IC50 (1-G12; [3]): 0.70085 µg/mL (≈ 2.28 µM)
CR (1-G12; mAb 1-G12): 79.99%
IC50 (6-AT6; coating antigen Hapten 1-OVA): >4 µg/mL
IC50 (6-AT6; coating antigen Hapten 2-OVA): >4 µg/mL
IC50 (6-AT6; coating antigen Hapten 3-OVA): >4 µg/mL
IC50 (6-AT6; coating antigen Hapten 4-OVA): >4 µg/mL
IC50 (6-AT6; coating antigen Hapten 5-OVA): 1.46054 µg/mL (≈ 4.75 µM)
IC50 (6-AT6; coating antigen Hapten 6-OVA): >4 µg/mL
IC50 (4-AT4; coating antigen Hapten 1-OVA): 0.00581 µg/mL (≈ 0.0189 µM)
IC50 (4-AT4; coating antigen Hapten 2-OVA): 0.05733 µg/mL (≈ 0.186 µM)
IC50 (4-AT4; coating antigen Hapten 3-OVA): 0.25387 µg/mL (≈ 0.826 µM)
IC50 (4-AT4; coating antigen Hapten 4-OVA): 0.01068 µg/mL (≈ 0.0347 µM)
IC50 (4-AT4; coating antigen Hapten 5-OVA): 0.00313 µg/mL (≈ 0.0102 µM)
